Test results as given in ChEMBL document CHEMBL4261570, “Design, Synthesis and Preliminary Antimicrobial Evaluation of N-Alkyl Chain Tethered C-5 Functionalized Bis-Isatins” (Medchemcomm, 2017).
Active and inactive are the calls of the source. The rule behind the calls is not given here.

What was measured:
[1] = system: Trichomonas vaginalis; experiment: Antiparasitic activity against Trichomonas vaginalis assessed as parasite growth inhibition at 50 uM after 24 hrs by hemacytometer relative to control; assay type: functional; conditions: read-out: GI
Procedure, shortened: (§1)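 G3 strain cultured in TYM Diamond's medium in 15 mL tubes, with compound in DMSO. Controls were untreated and 0.1% DMSO. After 24 h, cells were counted by hemacytometer and normalized to the DMSO controls. Screening was at 50 μM. IC50 came from titrations of 5–40 μM with variable-slope regression, 4 independent trials on different days, and was then re-confirmed.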

[2] = system: Giardia intestinalis; experiment: Antiparasitic activity against Giardia lamblia WB trophozoites assessed as parasite growth inhibition at 50 uM after 48 hrs by ATP bioluminescence-based CellTiter-Glo luminescent cell viability assay relative to control; assay type: functional; conditions: Giardia duodenalis; for inhibition of growth at 50 µM: read-out: GI
Procedure, shortened: (§2)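 Trophozoites kept axenically in TYI-S-33 with penicillin and streptomycin. Each well held 5000 trophozoites and was incubated 48 h at 37 °C under anaerobic conditions in a GasPak pouch. Read-out was CellTiter-Glo ATP luminescence. Controls were 0.5% DMSO vehicle and 30 μM metronidazole. Primary screen at 50 μM in duplicate; hits were those above 50% inhibition. EC50 came from triplicate 8-point series (0.39–50 μM) and dose-response curves.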

[3] = system: Entamoeba histolytica; experiment: Antiparasitic activity against Entamoeba histolytica HM-1:IMSS trophozoites assessed as parasite growth inhibition at 50 uM after 48 hrs by ATP bioluminescence-based CellTiter-Glo luminescent cell viability assay relative to control; assay type: functional; conditions: for inhibition of growth at 50 µM: read-out: GI; procedure, shortened: as §2
[4] = system: Giardia intestinalis; experiment: Antiparasitic activity against Giardia lamblia WB trophozoites assessed as parasite growth inhibition after 48 hrs by ATP bioluminescence-based CellTiter-Glo luminescent cell viability assay; assay type: functional, organism-based; conditions: Giardia duodenalis; procedure, shortened: as §2
[5] = system: Naegleria fowleri; experiment: Antiparasitic activity against Naegleria fowleri KUL trophozoites assessed as parasite growth inhibition after 48 hrs by ATP bioluminescence-based CellTiter-Glo luminescent cell viability assay; assay type: functional, organism-based
Procedure, shortened: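 Strain KUL trophozoites cultured axenically in Nelson's medium with 10% FBS at 37 °C. Each well held 10 000 trophozoites, incubated under aerobic conditions without the anaerobe pouch. Read-out was CellTiter-Glo luminescence. Positive control was 50 μM amphotericin B. Hits were serially diluted in triplicate, 8 points from 0.39 to 50 μM, and EC50 was taken from dose-response curves.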

[6] = system: Lacticaseibacillus rhamnosus; experiment: Toxicity in Lactobacillus rhamnosus ATCC 53103 at 100 uM measured after overnight incubation by disc diffusion method; assay type: organism-based, GG; conditions: in vivo
Procedure, shortened: (§3)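 Grown in Lactobacilli MRS at 37 °C under anaerobic conditions. Blank 6 mm discs were soaked 20 min at room temperature in a 100 μM working dilution in medium. Discs were placed on streaked agar alongside DMSO vehicle and antibiotic discs (levofloxacin, gentamicin), incubated overnight at 37 °C, and zones of inhibition measured in mm.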

[7] = system: Limosilactobacillus reuteri; experiment: Toxicity in Lactobacillus reuteri ATCC 23272 at 100 uM measured after overnight incubation by disc diffusion method; assay type: organism-based; conditions: in vivo; procedure, shortened: as §3
[8] = system: Lactobacillus acidophilus; experiment: Toxicity in Lactobacillus acidophilus ATCC 43560 at 100 uM measured after overnight incubation by disc diffusion method; assay type: organism-based; conditions: in vivo; procedure, shortened: as §3
[9] = system: Escherichia coli; experiment: Toxicity in Escherichia coli K-12 MG1655 at 100 uM measured after overnight incubation by disc diffusion method; assay type: organism-based, K-12 substr. MG1655; conditions: in vivo
Procedure, shortened: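 Grown in Luria broth at 37 °C under aerobic conditions. Blank 6 mm discs were soaked 20 min at room temperature in a 100 μM working dilution in medium. Discs were placed on streaked agar alongside DMSO vehicle and antibiotic discs (levofloxacin, gentamicin), incubated overnight at 37 °C, and inhibition zones measured in mm.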

[10] = system: Trichomonas vaginalis; experiment: Antiparasitic activity against Trichomonas vaginalis assessed as parasite growth inhibition after 24 hrs by hemacytometer; assay type: functional, organism-based; procedure, shortened: as §1
[11] = system: Aspergillus parasiticus; experiment: Antifungal activity against Aspergillus parasiticus NRRL5862 assessed as fungal growth at 500 uM after 24 hrs by microtiter plate liquid bioassay (reference value: 100%); assay type: functional
Procedure, shortened: (§4)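 A. parasiticus grown at 35 °C on PDA. Liquid assay in RPMI 1640, 3 × 104 to 5 × 10^4 CFU per mL, triplicate wells, 35 °C. Compounds in DMSO (<2% in media). No-treatment wells carry matched DMSO. Wells scored visually 0–4 versus the no-treatment control: 0 clear, 1 25%, 2 50%, 3 75%, 4 no reduction. Scoring follows CLSI M38-A.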

[12] = system: Aspergillus parasiticus; experiment: Antifungal activity against Aspergillus parasiticus NRRL5862 assessed as fungal growth at 500 uM after 48 hrs by microtiter plate liquid bioassay (reference value: 100%); assay type: functional; procedure, shortened: as §4
[13] = system: Saccharomyces cerevisiae; experiment: Antifungal activity against Saccharomyces cerevisiae BY4741 assessed as fungal growth at 500 uM after 24 hrs by microtiter plate liquid bioassay (reference value: 100%); assay type: functional
[14] = system: Saccharomyces cerevisiae; experiment: Antifungal activity against Saccharomyces cerevisiae BY4741 assessed as fungal growth at 500 uM after 48 hrs by microtiter plate liquid bioassay (reference value: 100%); assay type: functional
[15] = system: Saccharomyces cerevisiae; experiment: Antifungal activity against Saccharomyces cerevisiae BY4741 assessed as decrease in fungal survival at 500 uM after 48 to 72 hrs by YPD plate-based assay; assay type: functional, organism-based
Procedure, shortened: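 At the end of the 500 μM SG-liquid microtiter assay, the entire well contents were spread onto YPD recovery plates. Plates were cultured a further 48 to 72 h at 30 °C to judge fungal survival.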

[16] = system: Entamoeba histolytica; experiment: Antiparasitic activity against Entamoeba histolytica HM-1:IMSS trophozoites assessed as parasite growth inhibition after 48 hrs by ATP bioluminescence-based CellTiter-Glo luminescent cell viability assay; assay type: functional, organism-based; procedure, shortened: as §2

Row | SMILES | inhibition of growth at 50 µM [1] [%] | inhibition of growth at 50 µM [2] [%] | inhibition of growth at 50 µM [3] [%] | IC50 [4] [µM] | IC50 [5] [µM] | Activity [6] | Activity [7] | Activity [8] | Activity [9] | IC50 [10] [µM] | Activity [11] | Activity [12] [%] | Activity [13] [%] | Activity [14] [%] | growth inhibition (GI) [3] | Activity [15] | growth inhibition (GI) [2] | IC50 [16] [µM]
1 | O=C1C(=O)N(CCCCCN2C(=O)C(=O)c3cc(Cl)ccc32)c2ccccc21 | 100 | 100 | 100 | 23.9 | 14.8 | Non-Toxic | Non-Toxic | Non-Toxic | Non-Toxic | – | – | – | – | – | – | – | – | –
2 | O=C1C(=O)N(CCN2C(=O)C(=O)c3cc(Cl)ccc32)c2ccccc21 | 78.8 | 3.82 | 73.6 | – | 28.3 | Non-Toxic | Non-Toxic | Non-Toxic | Non-Toxic | 15 | 100% | 100 | 25 | 50 | – | – | – | –
3 | O=C1C(=O)N(CCCN2C(=O)C(=O)c3cc(Br)ccc32)c2ccccc21 | 100 | 19.3 | – | – | – | Non-Toxic | Non-Toxic | Non-Toxic | Non-Toxic | 3.72 | 100% | 100 | 25 | 50 | inactive | – | – | –
4 | O=C1C(=O)N(CCCCCCCCBr)c2ccccc21 | 100 | 100 | – | 18.4 | – | Non-Toxic | Non-Toxic | Non-Toxic | Non-Toxic | – | 75 - 100% | 100 | 0 | 0 | inactive | inactive | – | –
5 | O=C1C(=O)N(CCBr)c2ccccc21 | 62.5 | 47.2 | 7.23 | – | 23.6 | Non-Toxic | Non-Toxic | Non-Toxic | Non-Toxic | – | 75 - 100% | 100 | 25 | 75 | – | – | – | –
6 | O=C1C(=O)N(CCCCCN2C(=O)C(=O)c3cc(F)ccc32)c2ccccc21 | 100 | – | – | – | 27.3 | Non-Toxic | Non-Toxic | Non-Toxic | Non-Toxic | – | 100% | 100 | 50 | 75 | inactive | – | inactive | –
7 | O=C1C(=O)N(CCCN2C(=O)C(=O)c3cc(F)ccc32)c2ccccc21 | 100 | 100 | – | 28.8 | – | Non-Toxic | Non-Toxic | Non-Toxic | Non-Toxic | 12.5 | – | – | – | – | inactive | – | – | –
8 | Cc1ncc([N+](=O)[O-])n1CCO [METRONIDAZOLE] | – | – | – | 6.4 | – | – | – | – | – | – | – | – | – | – | – | – | – | 5
9 | O=C1C(=O)N(CCCCBr)c2ccccc21 | 89.8 | 20.9 | 8.47 | – | 14.5 | Non-Toxic | Non-Toxic | Non-Toxic | Non-Toxic | – | 75 - 100% | 100 | 0 | 50 | – | – | – | –
10 | O=C1C(=O)N(CCCCCBr)c2ccccc21 | 71.4 | 25.8 | 100 | – | – | Non-Toxic | Non-Toxic | Non-Toxic | Non-Toxic | – | 75 - 100% | 100 | 0 | 50 | – | – | – | 23
11 | O=C1C(=O)N(CCCCCCBr)c2ccccc21 | 86.6 | 98.9 | – | 24.4 | – | Non-Toxic | Non-Toxic | Non-Toxic | Non-Toxic | – | 75 - 100% | 100 | 0 | 0 | inactive | inactive | – | –
12 | O=C1C(=O)N(CCCCN2C(=O)C(=O)c3cc(Br)ccc32)c2ccccc21 | 100 | – | – | – | – | Non-Toxic | Non-Toxic | Non-Toxic | Non-Toxic | 25 | – | – | – | – | inactive | – | inactive | –
